ChEMBL document CHEMBL4406829, “Synthesis and in vitro evaluation of piperazinyl-ureido sulfamates as steroid sulfatase inhibitors” (Eur J Med Chem, 2019)
pIC50: −log10 of the molar value.

What was measured:
[1] = biological target: T1, Steryl-sulfatase (Homo sapiens) (UniProt P08842); experiment: Inhibition of steroid sulfatase in human JEG3 cell lysates assessed as residual activity at 10 uM using [3H] E1S as substrate after 1 hr by scintillation spectrometry analysis relative to control; values are per cent of control; conditions: Lysate
T1 sequence (whole entry): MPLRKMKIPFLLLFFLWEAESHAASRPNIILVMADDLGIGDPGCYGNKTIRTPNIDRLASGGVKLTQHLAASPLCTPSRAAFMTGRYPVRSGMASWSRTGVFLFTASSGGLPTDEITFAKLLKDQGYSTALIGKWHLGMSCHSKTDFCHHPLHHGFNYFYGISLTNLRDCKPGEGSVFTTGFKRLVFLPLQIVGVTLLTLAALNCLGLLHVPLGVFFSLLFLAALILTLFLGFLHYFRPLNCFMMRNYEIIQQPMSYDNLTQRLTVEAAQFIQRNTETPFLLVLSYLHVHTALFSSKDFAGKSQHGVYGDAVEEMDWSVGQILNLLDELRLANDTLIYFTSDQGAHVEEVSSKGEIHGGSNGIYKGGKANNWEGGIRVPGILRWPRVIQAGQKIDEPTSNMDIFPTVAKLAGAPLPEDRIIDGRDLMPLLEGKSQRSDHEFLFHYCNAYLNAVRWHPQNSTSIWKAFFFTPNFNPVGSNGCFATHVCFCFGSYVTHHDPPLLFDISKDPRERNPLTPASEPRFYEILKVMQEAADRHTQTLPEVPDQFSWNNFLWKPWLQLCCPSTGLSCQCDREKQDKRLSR

Steryl-sulfatase = biological target: T2, Steryl-sulfatase (Homo sapiens, UniProt P08842); experiment: Inhibition of steroid sulfatase in human JEG3 cell using [3H] E1S as substrate after 1 hr by scintillation spectrometry analysis
T2 sequence (P08842 whole entry): T1 sequence (whole entry)
How it was run: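 JEG-3 (human placental choriocarcinoma) lysate at 125 μg protein/mL incubated 1 h with inhibitor (0.001–10 μM) and [3H]E1S adjusted to 20 μM with unlabelled E1S. Estrone product was extracted with toluene, and [14C]E1 was used to correct for losses. Read-out was 3H/14C scintillation counting. IC50 from activity with and without inhibitor; mean ± S.D., n = 3.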

residual activity [1] | pIC50 (Steryl-sulfatase) | Compound
26.7% |  | Cc1cccc(-c2ccnc(N3CCN(C(=O)Nc4ccc(OS(N)(=O)=O)cc4)CC3)n2)c1
5.9% | 7.18 | Cc1cccc(N2CCN(C(=O)Nc3ccc(OS(N)(=O)=O)cc3)CC2)c1C
16.9% |  | NS(=O)(=O)Oc1ccc(NC(=O)N2CCN(c3ccccc3)CC2)cc1
37% |  | COc1ccc(N2CCN(C(=O)Nc3ccc(OS(N)(=O)=O)cc3)CC2)cc1
7.8% |  | CCCCCCCCCCN1CCN(C(=O)Nc2ccc(OS(N)(=O)=O)cc2F)CC1
108% |  | NS(=O)(=O)Oc1ccc(NC(=O)N2CCN(c3ccc(Cl)cc3)CC2)c(F)c1
7.1% | 8.29 | NS(=O)(=O)Oc1ccc(NC(=O)N2CCN(c3ccc(Cl)cc3)CC2)cc1F
10.4% |  | Cc1cccc(N2CCN(C(=O)Nc3ccc(OS(N)(=O)=O)cc3)CC2)c1
93.5% |  | NS(=O)(=O)Oc1ccc(NC(=O)N2CCN(c3ccc(F)cc3)CC2)cc1
44.3% |  | NS(=O)(=O)Oc1ccc(NC(=O)N2CCN(c3nccc(-c4cccc(C(F)(F)F)c4)n3)CC2)cc1
26.3% |  | COc1cccc(N2CCN(C(=O)Nc3ccc(OS(N)(=O)=O)cc3)CC2)c1
39.4% |  | NS(=O)(=O)Oc1ccc(NC(=O)N2CCN(c3nccc(-c4cccc(Br)c4)n3)CC2)cc1
14.9% | 7.03 | NS(=O)(=O)Oc1ccc(NC(=O)N2CCN(c3ccc(Cl)cc3)CC2)cc1
109% |  | Cc1cccc(N2CCN(C(=O)Nc3ccc(OS(N)(=O)=O)cc3F)CC2)c1C
110% |  | NS(=O)(=O)Oc1ccc(NC(=O)N2CCN(c3ccc(Cl)cc3)CC2)cc1Cl
29.6% |  | CCCCCCCCN1CCN(C(=O)Nc2ccc(OS(N)(=O)=O)cc2F)CC1
47.9% |  | Cc1ccccc1N1CCN(C(=O)Nc2ccc(OS(N)(=O)=O)cc2)CC1
15.1% | 7.77 | Cc1cccc(N2CCN(C(=O)Nc3ccc(OS(N)(=O)=O)c(Cl)c3)CC2)c1C
23% | 5.91 | NS(=O)(=O)Oc1ccc(NC(=O)N2CCN(c3ccc(Cl)c(Cl)c3)CC2)cc1

Further lines, the molecule ahead of its results:

Compound | residual activity [1] | pIC50 (Steryl-sulfatase)
COc1ccc(-c2ccnc(N3CCN(C(=O)Nc4ccc(OS(N)(=O)=O)cc4)CC3)n2)cc1OC | 60.7% | 
NS(=O)(=O)Oc1ccc(NC(=O)N2CCN(Cc3ccccc3)CC2)cc1 | 18.7% | 
CCCCCCCCN1CCN(C(=O)Nc2ccc(OS(N)(=O)=O)cc2Cl)CC1 | 71.6% | 
CCCCCCCCN1CCN(C(=O)Nc2ccc(OS(N)(=O)=O)c(Cl)c2)CC1 | 13.9% | 7.72
COc1cc(-c2ccnc(N3CCN(C(=O)Nc4ccc(OS(N)(=O)=O)cc4)CC3)n2)cc(OC)c1OC | 19% | 
NS(=O)(=O)Oc1ccc(NC(=O)N2CCN(c3nccc(-c4cc5ccccc5o4)n3)CC2)cc1 | 4.7% | 6.86
CCCCCCCCCCN1CCN(C(=O)Nc2ccc(OS(N)(=O)=O)c(Cl)c2)CC1 | 25.4% | 
NS(=O)(=O)Oc1ccc(NC(=O)N2CCN(Cc3cc4ccccc4o3)CC2)cc1 | 20.2% | 
CCCCCCCCCCN1CCN(C(=O)Nc2ccc(OS(N)(=O)=O)cc2)CC1 | 3.5% | 7.48
CCCCCCCCCCN1CCN(C(=O)Nc2ccc(OS(N)(=O)=O)cc2Cl)CC1 | 102% | 
CCCCCCCCN1CCN(C(=O)Nc2ccc(OS(N)(=O)=O)c(F)c2)CC1 | 11.4% | 8.06
COc1ccc(-c2ccnc(N3CCN(C(=O)Nc4ccc(OS(N)(=O)=O)cc4)CC3)n2)cc1 | 7.9% | 
CCCCCCCCCCN1CCN(C(=O)Nc2ccc(OS(N)(=O)=O)c(F)c2)CC1 | 15.2% | 
NS(=O)(=O)Oc1ccc(NC(=O)N2CCN(c3nccc(-c4ccccc4)n3)CC2)cc1 | 65.9% | 
CCCCCCCCN1CCN(C(=O)Nc2ccc(OS(N)(=O)=O)cc2)CC1 | 12.4% | 7.36
CCCCCCCN1CCN(C(=O)Nc2ccc(OS(N)(=O)=O)cc2)CC1 | 27.7% | 5.77
